Measurements as given in ChEMBL document CHEMBL1123358, “Design and synthesis of sodium (beta R*, gamma S*)-4-[[3-(4-acetyl-3-hydroxy-2-propylphenoxy)propyl] thio]-gamma-hydroxy-beta-methylbenzenebutanoate: a novel, selective, and orally active receptor antagonist of leukotriene D4” (J Med Chem, 1986).

Legend:
Cavia porcellus [1] = species: Cavia porcellus; assay: In vitro inhibition of responses induced by LTD4 in Isolated terminal guinea pig ileum segments at 0.1 ug/mL; type: functional
Method in brief: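 Terminal ileum segments (2.5 cm) in aerated Krebs-bicarbonate with atropine (10⁻⁶ M) and timolol maleate (0.5 μg/mL), held under 1 g passive force. After equilibration, submaximal control contractions to LTD₄ (0.3 ng/mL) were recorded. Test substance was given for 30 s, then the control LTD₄ concentration was re-added and tension was measured. Percent inhibition is at 0.1 μg/mL, mean ± SEM of three determinations.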

Cavia porcellus [2] = assay: In vivo activity against bronchoconstrictions induced by LTD4 (0.2 ug/kg, iv) in anesthetized guinea pig following id administration of compound; type: functional
Method in brief: (§1)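 Anesthetized, artificially ventilated guinea pigs received a single intraduodenal dose, then iv LTD₄ (0.2 μg/kg) bronchoconstriction challenge. Effective dose is the minimum dose giving more than 50% inhibition of bronchoconstriction within 50 min after dosing, with the number of experiments in parentheses.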

Cavia porcellus [3] = assay: In vivo activity against bronchoconstrictions induced by LTD4 (0.2 ug/kg, iv) in anesthetized guinea pig following iv administration of compound; type: functional
Method in brief: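 Artificially ventilated, anesthetized guinea pigs were challenged with LTD₄ 0.2 μg/kg iv. Drug was given iv in cumulative doses, 5 min before each successive LTD₄ challenge. ED₅₀ is from one to two determinations, or mean ± SEM where repeated, with n in parentheses.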

[4] = molecular target: T1, Cysteinyl leukotriene receptor 1 (Cavia porcellus, UniProt Q2NNR5); assay: Compound was tested for inhibition of radioligand [3H]LTD4 binding to Cysteinyl leukotriene D4 receptor in guinea pig lung membranes; type: cell membranes, Membrane
T1 sequence (Q2NNR5 whole entry): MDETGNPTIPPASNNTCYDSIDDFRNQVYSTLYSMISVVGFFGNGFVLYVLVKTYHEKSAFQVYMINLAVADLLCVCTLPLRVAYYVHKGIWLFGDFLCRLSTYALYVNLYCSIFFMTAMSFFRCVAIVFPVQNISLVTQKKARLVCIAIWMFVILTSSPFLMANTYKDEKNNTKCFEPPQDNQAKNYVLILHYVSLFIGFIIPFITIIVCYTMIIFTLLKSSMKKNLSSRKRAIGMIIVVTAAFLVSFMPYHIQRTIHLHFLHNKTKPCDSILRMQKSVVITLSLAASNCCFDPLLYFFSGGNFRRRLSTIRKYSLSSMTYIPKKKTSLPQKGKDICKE

Cavia porcellus [5] = assay: In vivo activity against bronchoconstrictions induced by LTD4 (0.2 ug/kg, iv) in anesthetized guinea pig administered intraduodenally at 5 mg/kg concentration of compound; type: functional; details: route intraduodenal; method in brief: as §1
[6] = molecular target: T1, Cysteinyl leukotriene receptor 1; assay: Compound was tested for inhibition of radioligand [3H]LTC4 binding to Cysteinyl leukotriene D4 receptor in guinea pig lung membranes; type: cell membranes, Membrane

Ki [4]	Ki [6]	SMILES	inhibition at 0.1 µg/mL (Cavia porcellus [1])	ED (Cavia porcellus [2])	ED50 (Cavia porcellus [3])	inhibition in vivo at 5 mg/kg (Cavia porcellus [5])
		CCCc1c(OCCCOc2ccc(C(=O)CCC(=O)O)cc2)ccc(C(C)=O)c1O	49%	5 mg/kg	1.1 mg/kg	
		CCCc1c(OCCCSc2ccc(CC(=O)O)cc2)ccc(C(C)=O)c1O	65%	10 mg/kg	1.3 mg/kg	
		CCCc1c(OCCCSc2ccc(C(O)C(C)CC(=O)[O-])cc2)ccc(C(C)=O)c1O.[Na+] (centres undefined)	62%	>10 mg/kg	1.5 mg/kg	
		CCCc1c(OCCCOc2ccc(C(=O)CCC(=O)O)cc2C)ccc(C(C)=O)c1O	53%	>10 mg/kg		
		CCCc1c(OCCCOc2ccc(C(=O)CCC(=O)O)cc2F)ccc(C(C)=O)c1O	81%	10 mg/kg	1 mg/kg	
		CCCc1c(OCCCSc2ccc(C(=O)CCc3nnn[nH]3)cc2)ccc(C(C)=O)c1O	63%	>10 mg/kg	0.6 mg/kg	
		CCCc1cc(C(=O)CCC(=O)O)ccc1SCCCOc1ccc(C(C)=O)c(O)c1CCC	37%	10 mg/kg	0.2 mg/kg	
		CCCc1c(OCCCSc2ccc(C(O)CCC(=O)O)cc2)ccc(C(C)=O)c1O (centres undefined)	65%	10 mg/kg	0.5 mg/kg	
		CCCc1c(OCCCSc2ccc(C(=O)CCC(=O)O)cc2F)ccc(C(C)=O)c1O	82%	10 mg/kg	1.1 mg/kg	
		CCCc1c(OCCCSc2ccc(C(O)C(C)(C)CC(=O)[O-])cc2)ccc(C(C)=O)c1O.[Na+] (centres undefined)	45%	5 mg/kg	0.5 mg/kg	
0.4 µM	8.6 µM	CCCc1c(OCCCSc2ccc(C(O)[C@@H](C)CC(=O)[O-])cc2)ccc(C(C)=O)c1O.[Na+] (some centres undefined)	73%	5 mg/kg	0.26 mg/kg	> 50%
		CCCc1c(OCC(O)CSc2ccc(C(=O)CCC(=O)O)cc2F)ccc(C(C)=O)c1O (centres undefined)	32%	>10 mg/kg	0.9 mg/kg	
		CCCc1c(OCCCSc2ccc(C(=O)CCC(=O)O)cc2)ccc(C(C)=O)c1O	63%	10 mg/kg	1.1 mg/kg	
		CCCc1c(OCC(O)COc2ccc3c(=O)cc(C(=O)O)oc3c2CCC)ccc(C(C)=O)c1O (centres undefined) [FPL-55712]	83%	>10 mg/kg	0.1 mg/kg	
